The subject of assay [1] is cell-free translation of firefly luciferase in E. coli S30 cell extract. The format is biochemical. Particulars: 30 μM inhibitor. A digest of the protocol: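 In vitro transcribed firefly luciferase mRNA (100 ng) was translated in E. coli S30 extract at 37°C for 30 min with test compound at 30 μM final. Luciferase activity was read with Steady-Glo substrate. Reactions were run in triplicate; error bars are confidence interval (α = 0.05).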

The subject of the next assay is E. coli 70S ribosomes. Briefly: Competition binding assay with BODIPY-labeled erythromycin. Particulars: ratio of KDapp versus CLM; listed as L-histidyl analogue. A digest of the protocol: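 E. coli 70S ribosomes (25 nM) preincubated with BODIPY-erythromycin (4 nM) for 30 min at 25°C in 20 mM HEPES-KOH pH 7.5, 50 mM NH₄Cl, 10 mM Mg acetate, 0.05% Tween-20. Test compound was added at 0.1 μM to 1 mM, then incubated 2 h to equilibrium. Fluorescence polarization was read to give apparent KD by competition.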

The test system of assay [2] is ribosome translating synthetic ORF […]. Briefly: Primer extension inhibition. In kind it is biochemical. Particulars: 100 μM antibiotic, with or without mupirocin 50 μM, ORF MFKAFKNIIRTRTL

On to `O=C(N[C@H](CO)[C@H](O)c1ccc([N+](=O)[O-])cc1)C(Cl)Cl` [CLM, chloramphenicol], for which the “Inhibition of firefly luciferase synthesis (in words)” value in assay [1] was “near-complete inhibition”.

Regarding `N[C@@H](Cc1c[nH]cn1)C(=O)N[C@H](CO)[C@H](O)c1ccc([N+](=O)[O-])cc1` [His-CAM (1)], in the assay on E. coli 70S ribosomes, the “Affinity for the ribosome relative to CLM (fold higher)” value worked out at 10 fold.

As for `C=C[C@]1(C)C[C@@H](OC(=O)CS[C@@H]2C[C@H]3CC[C@@H](C2)N3C)[C@]2(C)[C@H](C)CC[C@]3(CCC(=O)[C@H]32)[C@@H](C)[C@@H]1O` [retapamulin (RET), retapamulin], in assay [2], the “Site of antibiotic-induced translation arrest (toe-printing)” value is on record as “arrests the ribosome at the start codon”.

(Values after article PMC6023675 (Journal of molecular biology, 2018).)
